From ChEMBL document CHEMBL1143653, “Discovery of a (1H-benzoimidazol-2-yl)-1H-pyridin-2-one (BMS-536924) inhibitor of insulin-like growth factor I receptor kinase with in vivo antitumor activity” (J Med Chem, 2005)
Values belong to the molecule of their own block, whether it stands above or below them.

Tests used:
Cytochrome P450 2C9 = Cytochrome P450 2C9 (Homo sapiens, UniProt P11712); assay: Concentration required to inhibit Cytochrome P450 2C9 in vitro by 50%
Cytochrome P450 2C19 = Cytochrome P450 2C19 (Homo sapiens, UniProt P33261); assay: Concentration required to inhibit cytochrome P450 isozyme CYP2C19 in vitro by 50%; assay type: ADME
Cytochrome P450 3A4 [1] = target: T1, Cytochrome P450 3A4 (Homo sapiens, UniProt P08684); assay: Concentration required to inhibit cytochrome P450 isozyme CYP3A4-BFC in vitro by 50%; assay type: ADME
Cytochrome P450 1A2 = target: T2, Cytochrome P450 1A2 (Homo sapiens, UniProt P05177); assay: Concentration required to inhibit Cytochrome P450 1A2 in vitro by 50%; assay type: ADME
T2 sequence (P05177 whole entry): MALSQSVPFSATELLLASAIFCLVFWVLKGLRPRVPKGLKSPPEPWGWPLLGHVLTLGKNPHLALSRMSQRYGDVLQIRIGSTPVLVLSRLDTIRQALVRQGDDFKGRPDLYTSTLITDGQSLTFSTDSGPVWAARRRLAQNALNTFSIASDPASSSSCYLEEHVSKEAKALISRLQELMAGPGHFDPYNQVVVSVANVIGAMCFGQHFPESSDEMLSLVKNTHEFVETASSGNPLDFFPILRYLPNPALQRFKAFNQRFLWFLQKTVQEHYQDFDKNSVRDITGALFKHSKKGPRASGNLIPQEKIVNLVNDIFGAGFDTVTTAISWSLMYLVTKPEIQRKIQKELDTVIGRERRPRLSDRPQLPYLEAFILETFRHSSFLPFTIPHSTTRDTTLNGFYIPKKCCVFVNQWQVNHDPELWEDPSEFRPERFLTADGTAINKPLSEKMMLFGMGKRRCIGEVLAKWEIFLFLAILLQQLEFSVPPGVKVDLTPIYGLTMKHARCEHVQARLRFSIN

Cytochrome P450 3A4 [2] = target: T1, Cytochrome P450 3A4; assay: Concentration required to inhibit cytochrome P450 isozyme CYP3A4-BzRes in vitro by 50%; assay type: ADME
[3] = Maximum concentration in dog administered orally at 5 mg/kg; assay type: ADME, organism-based, Canis lupus familiaris; set-up: dose 5 mg/kg, route oral; settings: in vivo, po
[4] = Bioavailability in rat administered perorally at 50 mg/kg; assay type: ADME, organism-based; settings: in vivo, po
COLO 205 = assay: In vitro inhibitory concentration against COLO 205 (colon) cell line with ATP concentration at 1/2Km; assay type: functional, cell-based; settings: Homo sapiens
[5] = Steady-state volume of distribution in monkey when administered intravenously at 2 mg/kg; assay type: ADME, organism-based; set-up: dose 2 mg/kg, route intravenous; settings: cercopithecidae, in vivo, iv, read-out: Vss
[6] = Maximum concentration in monkey administered orally at 5 mg/kg; assay type: ADME, organism-based; set-up: dose 5 mg/kg, route oral; settings: cercopithecidae, in vivo, po
[7] = Total clearance in mouse when administered intravenously at 4 mg/kg; assay type: ADME, organism-based; set-up: dose 4 mg/kg, route intravenous; settings: in vivo, iv, read-out: CLtot
[8] = Total clearance in dog when administered intravenously at 2 mg/kg; assay type: ADME, organism-based, Canis lupus familiaris; set-up: dose 2 mg/kg, route intravenous; settings: in vivo, iv, read-out: CLtot
[9] = Steady-state volume of distribution in dog when administered intravenously at 2 mg/kg; assay type: ADME, organism-based, Canis lupus familiaris; set-up: dose 2 mg/kg, route intravenous; settings: in vivo, iv, read-out: Vss
[10] = In vitro inhibitory concentration against Geo (colon) cell line with ATP concentration at 1/2Km; assay type: functional, Homo sapiens
[11] = target: Dual specificity mitogen-activated protein kinase kinase 1 (Homo sapiens, UniProt Q02750); assay: In vitro inhibitory concentration against MEK with ATP concentration at 1/2Km
Procedure, shortened: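 Cell-free kinase inhibition assay. ATP was set at ½ Km, determined separately for each kinase, and the IC50 was derived under that condition.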

[12] = In vitro inhibitory concentration against MDA PCa-2b (prostate) cell line with ATP concentration at 1/2Km; assay type: functional, Homo sapiens
[13] = Total clearance in monkey at 2 mg/kg intravenous dose; assay type: ADME, organism-based; set-up: dose 2 mg/kg, route intravenous; settings: cercopithecidae, in vivo, read-out: CLtot
[14] = Bioavailability in monkey at 5 mg/kg oral dose; assay type: ADME, organism-based; settings: cercopithecidae, in vivo
RD = assay: In vitro inhibitory concentration against RD1 (rhabdomyosarcoma) cell line with ATP concentration at 1/2Km; assay type: functional, cell-based; settings: Homo sapiens
[15] = Bioavailability in dog at 5 mg/kg oral dose; assay type: ADME, organism-based, Canis lupus familiaris; settings: in vivo
MCF7 = assay: In vitro inhibitory concentration against MCF-7(breast) cell line with ATP concentration at 1/2Km; assay type: functional, cell-based; settings: Homo sapiens
[16] = Maximum concentration in mouse administered orally at 20 mg/kg; assay type: ADME, organism-based; set-up: dose 20 mg/kg, route oral; settings: in vivo, po
[17] = Maximum concentration in rat administered orally at 50 mg/kg; assay type: ADME, organism-based; set-up: dose 50 mg/kg, route oral; settings: in vivo, po
[18] = Steady-state volume of distribution in mouse when administered intravenously at 4 mg/kg; assay type: ADME, organism-based; set-up: dose 4 mg/kg, route intravenous; settings: in vivo, iv, read-out: Vss
[19] = Total clearance in rat when administered intravenously at 4 mg/kg; assay type: ADME, organism-based; set-up: dose 4 mg/kg, route intravenous; settings: in vivo, iv, read-out: CLtot
[20] = Bioavailability in mouse administered perorally at 20 mg/kg; assay type: ADME, organism-based; settings: in vivo, po
[21] = Steady-state volume of distribution in rat when administered intravenously at 4 mg/kg; assay type: ADME, organism-based; set-up: dose 4 mg/kg, route intravenous; settings: in vivo, iv, read-out: Vss

T1 sequence (P08684 whole entry): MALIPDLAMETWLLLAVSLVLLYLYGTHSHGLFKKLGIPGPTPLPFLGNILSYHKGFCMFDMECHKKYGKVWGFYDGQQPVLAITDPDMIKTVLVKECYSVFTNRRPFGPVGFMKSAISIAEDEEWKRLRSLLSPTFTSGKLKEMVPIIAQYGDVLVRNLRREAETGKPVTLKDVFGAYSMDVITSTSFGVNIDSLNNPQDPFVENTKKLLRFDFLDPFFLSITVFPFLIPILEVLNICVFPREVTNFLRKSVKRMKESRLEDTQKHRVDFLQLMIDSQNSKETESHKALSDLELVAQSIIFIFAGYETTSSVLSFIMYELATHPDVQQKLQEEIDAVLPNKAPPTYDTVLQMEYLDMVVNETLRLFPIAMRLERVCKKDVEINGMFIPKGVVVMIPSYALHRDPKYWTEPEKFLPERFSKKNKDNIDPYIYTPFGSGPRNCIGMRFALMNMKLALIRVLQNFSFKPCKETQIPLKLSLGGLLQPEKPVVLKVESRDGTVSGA
Cytochrome P450 2C19, sequence (P33261 whole entry): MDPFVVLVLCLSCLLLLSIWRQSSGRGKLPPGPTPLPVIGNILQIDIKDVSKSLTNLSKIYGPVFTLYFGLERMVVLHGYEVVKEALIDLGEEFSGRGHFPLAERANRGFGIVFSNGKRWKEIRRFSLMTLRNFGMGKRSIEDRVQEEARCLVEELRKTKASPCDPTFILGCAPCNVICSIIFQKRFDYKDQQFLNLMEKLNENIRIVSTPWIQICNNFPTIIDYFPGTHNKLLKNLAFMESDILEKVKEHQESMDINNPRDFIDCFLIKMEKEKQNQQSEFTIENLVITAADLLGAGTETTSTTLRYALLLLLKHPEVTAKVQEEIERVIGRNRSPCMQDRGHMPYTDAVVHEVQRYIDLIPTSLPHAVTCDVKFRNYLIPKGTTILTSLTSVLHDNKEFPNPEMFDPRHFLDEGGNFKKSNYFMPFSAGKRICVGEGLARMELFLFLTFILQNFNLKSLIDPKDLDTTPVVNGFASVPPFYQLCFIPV
Dual specificity mitogen-activated protein kinase kinase 1, sequence (Q02750 whole entry): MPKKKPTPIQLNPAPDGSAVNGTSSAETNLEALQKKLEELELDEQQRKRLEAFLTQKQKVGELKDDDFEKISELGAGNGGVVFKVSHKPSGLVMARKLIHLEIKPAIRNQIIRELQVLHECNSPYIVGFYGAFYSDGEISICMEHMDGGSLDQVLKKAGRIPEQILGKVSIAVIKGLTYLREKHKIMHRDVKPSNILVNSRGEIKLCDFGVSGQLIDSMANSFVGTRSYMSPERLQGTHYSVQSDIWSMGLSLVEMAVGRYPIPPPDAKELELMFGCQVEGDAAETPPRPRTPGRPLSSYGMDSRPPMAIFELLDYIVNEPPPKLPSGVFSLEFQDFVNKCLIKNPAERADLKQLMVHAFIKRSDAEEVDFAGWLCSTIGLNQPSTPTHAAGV
Cytochrome P450 2C9, sequence (P11712 whole entry): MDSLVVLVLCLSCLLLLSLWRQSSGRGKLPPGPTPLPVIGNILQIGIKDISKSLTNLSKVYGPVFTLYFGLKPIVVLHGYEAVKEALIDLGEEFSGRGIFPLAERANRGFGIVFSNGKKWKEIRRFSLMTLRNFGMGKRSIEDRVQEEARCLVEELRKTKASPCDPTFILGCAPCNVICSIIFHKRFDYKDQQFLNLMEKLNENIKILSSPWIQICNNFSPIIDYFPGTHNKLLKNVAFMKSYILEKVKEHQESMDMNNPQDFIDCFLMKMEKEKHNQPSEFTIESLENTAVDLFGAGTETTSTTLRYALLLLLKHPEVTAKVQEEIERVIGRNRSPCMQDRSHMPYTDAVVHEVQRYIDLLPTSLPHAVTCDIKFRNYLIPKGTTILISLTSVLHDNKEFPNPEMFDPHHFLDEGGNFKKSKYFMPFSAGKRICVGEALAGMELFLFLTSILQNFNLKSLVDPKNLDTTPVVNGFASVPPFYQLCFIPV

Compound: Cc1cc(-n2ccnc2)cc2[nH]c(-c3c(NCC(O)c4cccc(Cl)c4)cc[nH]c3=O)nc12 (configuration not stated)
IC50 (Cytochrome P450 2C9): < 18 nM
IC50 (Cytochrome P450 2C19): 26 nM
IC50 (Cytochrome P450 3A4 [1]): < 18 nM
IC50 (Cytochrome P450 1A2): < 18 nM
IC50 (Cytochrome P450 3A4 [2]): < 18 nM

Cmax [3]: 4.1 µM
bioavailability [4]: > 100%
IC50 (COLO 205): 212 nM
Vd [5]: 1.4 L/kg
Cmax [6]: 1.3 µM
clearance [7]: 37.8 mL/min/kg
clearance [8]: 4.1 mL/min/kg
Vd [9]: 1.3 L/kg
IC50 [10]: 320 nM
IC50 [11]: 182 nM
IC50 [12]: 194 nM
clearance [13]: 16.5 mL/min/kg
bioavailability [14]: 32%
IC50 (RD): 202 nM
bioavailability [15]: 70%
IC50 (MCF7): 460 nM
Cmax [16]: 3.8 µM
Cmax [17]: 69 µM
Vd [18]: 1.9 L/kg
clearance [19]: 5.8 mL/min/kg
bioavailability [20]: 50%
Vd [21]: 0.8 L/kg
Compound: Cc1cc(N2CCOCC2)cc2[nH]c(-c3c(NC[C@@H](O)c4cccc(Cl)c4)cc[nH]c3=O)nc12
